Laboratory results reported in ChEMBL document CHEMBL1134319, “Synthesis and antitumor activity of novel C-7 paclitaxel ethers: discovery of BMS-184476” (J Med Chem, 2001).

How the values were obtained:
[1] = Ratio of IC50 values of HCT116 MDR resistant cell line to HCT-116 sensitive cell line.; type: functional
Procedure, shortened: (§1)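 IC50 was measured in the HCT-116/MDR paclitaxel-resistant human colon tumor line and in parental paclitaxel-sensitive HCT-116 cells. The ratio is resistant IC50 divided by sensitive IC50.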

M109 [2] = assay: In vivo efficacy against Madison Murine lung carcinoma M109 tumors implanted ip and the drug given ip on days 5 and 8 post implantation.; type: functional, Mus musculus
Procedure, shortened: (§2)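 M109 tumor was implanted ip and drug given ip on days 5 and 8 after implantation. Read-out was %T/C of the analogue at its maximum tolerated dose, reported against %T/C for paclitaxel at a historically determined efficacious dose, which is not its MTD. %T/C above 125% is counted as active.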

HCT-116 = assay: Inhibitory activity against human colon tumor cell sensitive to paclitaxel.; type: functional, cell-based
[3] = Inhibition of tubulin polymerization compared paclitaxel.; type: functional
Procedure, shortened: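 Tubulin polymerization was followed by optical density. The value is the compound concentration giving a change of 0.01 OD/h, expressed as a ratio to the paclitaxel concentration giving the same change.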

M109 [4] = assay: In vivo efficacy against Madison Murine lung carcinoma M109 tumors implanted sc and the drug given iv every day x 5 beginning 4 days post implantation.; type: functional, Mus musculus
Procedure, shortened: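 Murine M109 tumor was implanted subcutaneously, a site distal to drug administration. Dosing was iv daily ×5 starting 4 days after implant. Activity was expressed as gross log cell kill (LCK) of the analogue at its maximum tolerated dose, alongside LCK for paclitaxel at a historically determined efficacious dose. An LCK of 1 is counted as active.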

M109 [5] = assay: In vivo efficacy against Madison Murine lung carcinoma M109 tumors implanted ip and the drug given ip on days 5 and 8 post implantation; type: functional, Mus musculus; procedure, shortened: as §2
[6] = Ratio of IC50 values of HCT116 MDR resistant cell line to HCT-116 sensitive cell line; type: functional; procedure, shortened: as §1
Mus musculus [7] = organism: Mus musculus; assay: %T/C at optimal dose of 30 units for q2dx5;12 schedule in mice infected with HOC79 (ovarian ca.) cells.
Mus musculus [8] = organism: Mus musculus; assay: Gross log cell kill activity at optimal dose of 2 units for q2dx5;8 schedule in mice infected with A2780 (ovarian carcinoma) cells.; type: functional
Procedure, shortened: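 Staged A2780 tumours in mice. Dosing was intravenous, every other day for 5 doses, starting 8 days after implantation. Optimal dose is the one below the excessively toxic dose. Activity is reported as gross log cell kill.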

Mus musculus [9] = organism: Mus musculus; assay: Number of cures/total at optimal dose of 40 units for q2dx5;10 schedule in mice infected with HCT/pk (Colon ca.) cells; 1/8; type: functional
Mus musculus [10] = organism: Mus musculus; assay: Gross log cell kill activity at optimal dose of 40 units for q2dx5;10 schedule in mice infected with HCT/pk (Colon ca.) cells.; type: functional
Mus musculus [11] = organism: Mus musculus; assay: Number of cures/total at optimal dose of 30 units for q2dx5;26 schedule in mice infected with L2987 (Lung carcinoma) cells; 0/8; type: functional
Mus musculus [12] = organism: Mus musculus; assay: Number of cures/total at optimal dose of 2 units for q2dx5;8 schedule in mice infected with A2780 (ovarian carcinoma) cells; 0/8; type: functional
Mus musculus [13] = organism: Mus musculus; assay: Number of cures/total at optimal dose of 30 units for q2dx5;12 schedule in mice infected with HOC79 (ovarian ca.) cells; 0/8; type: functional
Mus musculus [14] = organism: Mus musculus; assay: Gross log cell kill activity at optimal dose of 30 units for q2dx5;26 schedule in mice infected with L2987 (Lung carcinoma) cells; type: functional

SMILES | IC50 (HCT-116) [nM] | Ratio [1] | Efficacy (M109 [2]) | Ratio [3] | further results
COCO[C@H]1C[C@H]2OC[C@@]2(OC(C)=O)C2[C@H](OC(=O)c3ccccc3)[C@]3(O)CC(OC(=O)[C@H](O)[C@@H](NC(=O)c4ccccc4)c4ccccc4)C(C)=C([C@@H](OC(C)=O)C(=O)[C@@]21C)C3(C)C (some centres not stated) | 1.4 | 10 | 192 | 0.5 | 
CO[C@H]1C[C@H]2OC[C@@]2(OC(C)=O)C2[C@H](OC(=O)c3ccccc3)[C@]3(O)CC(OC(=O)[C@H](O)[C@@H](NC(=O)OC(C)(C)C)c4ccco4)C(C)=C([C@@H](OC(C)=O)C(=O)[C@@]21C)C3(C)C (some centres not stated) | 1.3 |  |  | 0.4 | Efficacy (M109 [5]): 121; Ratio [6]: 1.7
CSCO[C@H]1C[C@H]2OC[C@@]2(OC(C)=O)C2[C@H](OC(=O)c3ccccc3)[C@]3(O)CC(OC(=O)[C@H](O)[C@H](C=C(C)C)NC(=O)OC(C)(C)C)C(C)=C([C@@H](OC(C)=O)C(=O)[C@@]21C)C3(C)C (some centres not stated) | 0.7 | 3.3 | 109 | 1.1 | 
CC(=O)O[C@H]1C(=O)[C@@]2(C)C([C@H](OC(=O)c3ccccc3)[C@]3(O)CC(OC(=O)[C@H](O)[C@@H](NC(=O)OC(C)(C)C)c4ccccc4)C(C)=C1C3(C)C)[C@]1(OC(C)=O)CO[C@@H]1C[C@@H]2OCOCCO (some centres not stated) | 1.1 | 0.7 | 136 | 1.6 | 
CC(=O)O[C@H]1C(=O)[C@@]2(C)[C@H]([C@H](OC(=O)c3ccccc3)[C@]3(O)C[C@H](OC(=O)[C@H](O)[C@@H](NC(=O)c4ccccc4)c4ccccc4)C(C)=C1C3(C)C)[C@]1(OC(C)=O)CO[C@@H]1C[C@@H]2O [PACLITAXEL] |  | 200 |  | 1 | %T/C (Mus musculus [7]): 273%; LCK (Mus musculus [8]): 6.1; C/T (Mus musculus [9]): 1; LCK (Mus musculus [10]): 2.8; C/T (Mus musculus [11]): 0; C/T (Mus musculus [12]): 0; C/T (Mus musculus [13]): 0; LCK (Mus musculus [14]): 1.3
COCCOCO[C@H]1C[C@H]2OC[C@@]2(OC(C)=O)C2[C@H](OC(=O)c3ccccc3)[C@]3(O)CC(OC(=O)[C@H](O)[C@@H](NC(=O)c4ccccc4)c4ccccc4)C(C)=C([C@@H](OC(C)=O)C(=O)[C@@]21C)C3(C)C (some centres not stated) | 0.9 |  | 132 | 1.1 | 
CSCO[C@H]1C[C@H]2OC[C@@]2(OC(C)=O)C2[C@H](OC(=O)c3ccccc3)[C@]3(O)CC(OC(=O)[C@H](O)[C@@H](NC(=O)OC(C)(C)C)c4ccco4)C(C)=C([C@@H](OC(C)=O)C(=O)[C@@]21C)C3(C)C (some centres not stated) | 1.7 | 1 | 104 | 1.6 | 
COCO[C@H]1C[C@H]2OC[C@@]2(OC(C)=O)C2[C@H](OC(=O)c3ccccc3)[C@]3(O)CC(OC(=O)[C@H](O)[C@@H](NC(=O)OCc4ccccc4)c4ccccc4)C(C)=C([C@@H](OC(C)=O)C(=O)[C@@]21C)C3(C)C (some centres not stated) | 1.4 |  | 139 | 0.6 | 
CCCCOC(=O)N[C@@H](c1ccccc1)[C@@H](O)C(=O)OC1C[C@@]2(O)[C@@H](OC(=O)c3ccccc3)C3[C@](C)(C(=O)[C@H](OC(C)=O)C(=C1C)C2(C)C)[C@@H](OCSC)C[C@H]1OC[C@@]31OC(C)=O (some centres not stated) | 1.2 |  | 177 | 0.6 | Efficacy (M109 [4]): 0.2
CC(=O)O[C@H]1C(=O)[C@@]2(C)C([C@H](OC(=O)c3ccccc3)[C@]3(O)CC(OC(=O)[C@H](O)[C@@H](NC(=O)OC(C)(C)C)c4ccco4)C(C)=C1C3(C)C)[C@]1(OC(C)=O)CO[C@@H]1C[C@@H]2OCOCCO (some centres not stated) | 1.7 | 4.1 |  | 0.3 | 
CCOCO[C@H]1C[C@H]2OC[C@@]2(OC(C)=O)C2[C@H](OC(=O)c3ccccc3)[C@]3(O)CC(OC(=O)[C@H](O)[C@@H](NC(=O)c4ccccc4)c4ccccc4)C(C)=C([C@@H](OC(C)=O)C(=O)[C@@]21C)C3(C)C (some centres not stated) | 2.2 |  | 132 | 0.6 | 

More lines, main results first:

IC50 (HCT-116) [nM] | SMILES | Ratio [1] | Efficacy (M109 [2]) | Ratio [3] | further results
1.1 | COCO[C@H]1C[C@H]2OC[C@@]2(OC(C)=O)C2[C@H](OC(=O)c3ccccc3)[C@]3(O)CC(OC(=O)[C@H](O)[C@@H](NC(=O)OC(C)(C)C)c4ccccc4)C(C)=C([C@@H](OC(C)=O)C(=O)[C@@]21C)C3(C)C (some centres not stated) | 2 | 118 | 0.2 | 
0.9 | CC(=O)O[C@H]1C(=O)[C@@]2(C)C([C@H](OC(=O)c3ccccc3)[C@]3(O)CC(OC(=O)[C@H](O)[C@@H](NC(=O)OC(C)C)c4ccco4)C(C)=C1C3(C)C)[C@]1(OC(C)=O)CO[C@@H]1C[C@@H]2OCOCCO (some centres not stated) |  | 145 | 0.3 | 
1.7 | CSCO[C@H]1C[C@H]2OC[C@@]2(OC(C)=O)C2[C@H](OC(=O)c3ccccc3)[C@]3(O)CC(OC(=O)[C@H](O)[C@@H](NC(=O)OC(C)C)c4ccccc4)C(C)=C([C@@H](OC(C)=O)C(=O)[C@@]21C)C3(C)C (some centres not stated) |  | 191 | 1.6 | Efficacy (M109 [4]): 0.5
1.1 | CC(=O)O[C@H]1C(=O)[C@@]2(C)C([C@H](OC(=O)c3ccccc3)[C@]3(O)CC(OC(=O)[C@H](O)[C@@H](NC(=O)c4ccccc4)c4ccccc4)C(C)=C1C3(C)C)[C@]1(OC(C)=O)CO[C@@H]1C[C@@H]2OCOCCO (some centres not stated) |  | 238 | 1 | Efficacy (M109 [4]): 0.9
1.3 | COCO[C@H]1C[C@H]2OC[C@@]2(OC(C)=O)C2[C@H](OC(=O)c3ccccc3)[C@]3(O)CC(OC(=O)[C@H](O)[C@@H](NC(=O)OC(C)(C)C)c4ccco4)C(C)=C([C@@H](OC(C)=O)C(=O)[C@@]21C)C3(C)C (some centres not stated) | 5.6 | 118 | 0.4 | 
0.6 | CSCO[C@H]1C[C@H]2OC[C@@]2(OC(C)=O)C2[C@H](OC(=O)c3ccccc3)[C@]3(O)CC(OC(=O)[C@H](O)[C@@H](NC(=O)c4ccccc4)c4ccco4)C(C)=C([C@@H](OC(C)=O)C(=O)[C@@]21C)C3(C)C (some centres not stated) |  | 191 | 1 | Efficacy (M109 [4]): 1.1
2.1 | COCO[C@H]1C[C@H]2OC[C@@]2(OC(C)=O)C2[C@H](OC(=O)c3ccccc3)[C@]3(O)CC(OC(=O)[C@H](O)[C@@H](NC(=O)c4ccccc4)c4ccco4)C(C)=C([C@@H](OC(C)=O)C(=O)[C@@]21C)C3(C)C (some centres not stated) |  |  | 2.3 | Efficacy (M109 [5]): 115
